The source made the active and inactive calls. The calls are words filed in the database; no cut-off is given here.

Results on two compounds are retold here after ChEMBL document CHEMBL3774321, “Systematic diversification of benzylidene heterocycles yields novel inhibitor scaffolds selective for Dyrk1A, Clk1 and CK2” (Eur J Med Chem, 2016).

Assay [1] deals with Activin receptor type-1 (Homo sapiens) (UniProt Q04771). The assay is described as follows: Inhibition of recombinant human GST-tagged ACVR1 expressed in baculovirus expression system at 1 uM by lantha screen kinase binding assay relative to control. In a few lines:
(§1)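 Binding-displacement format: the compound competes with an Alexa Fluor-conjugated tracer for binding to the kinase ATP site, rather than a peptide phosphorylation read-out.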

Assay [2] deals with Casein kinase I isoform gamma-3 (Homo sapiens) (UniProt Q9Y6M4). The assay is described as follows: Inhibition of full length recombinant human GST-tagged CSNK1G3 expressed in baculovirus expression system at 1 uM by lantha screen kinase binding assay relative to control.
Sequence of Casein kinase I isoform gamma-3 (Homo sapiens) (Q9Y6M4 whole entry, looked up, canonical isoform): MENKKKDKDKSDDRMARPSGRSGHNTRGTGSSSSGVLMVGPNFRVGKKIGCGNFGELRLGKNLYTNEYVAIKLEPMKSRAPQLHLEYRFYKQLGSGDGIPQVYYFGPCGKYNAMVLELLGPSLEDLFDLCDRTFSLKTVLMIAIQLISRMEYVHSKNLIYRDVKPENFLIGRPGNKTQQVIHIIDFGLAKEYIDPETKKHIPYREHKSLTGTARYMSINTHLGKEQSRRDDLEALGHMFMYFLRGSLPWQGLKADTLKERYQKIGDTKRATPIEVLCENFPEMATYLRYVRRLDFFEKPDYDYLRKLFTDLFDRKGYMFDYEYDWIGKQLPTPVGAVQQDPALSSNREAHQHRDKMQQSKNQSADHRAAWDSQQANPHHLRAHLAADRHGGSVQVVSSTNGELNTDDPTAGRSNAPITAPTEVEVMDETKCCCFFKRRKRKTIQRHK
In assay [3] the target is Homeodomain-interacting protein kinase 1 (Homo sapiens) (UniProt Q86Z02). The assay is described as follows: Inhibition of recombinant human N-terminal GST-tagged HIPK1 expressed in baculovirus expression system at 5 uM by lantha screen kinase binding assay relative to control. In a few lines:
as §1

Sequence of Homeodomain-interacting protein kinase 1 (Homo sapiens) (Q86Z02 whole entry, looked up): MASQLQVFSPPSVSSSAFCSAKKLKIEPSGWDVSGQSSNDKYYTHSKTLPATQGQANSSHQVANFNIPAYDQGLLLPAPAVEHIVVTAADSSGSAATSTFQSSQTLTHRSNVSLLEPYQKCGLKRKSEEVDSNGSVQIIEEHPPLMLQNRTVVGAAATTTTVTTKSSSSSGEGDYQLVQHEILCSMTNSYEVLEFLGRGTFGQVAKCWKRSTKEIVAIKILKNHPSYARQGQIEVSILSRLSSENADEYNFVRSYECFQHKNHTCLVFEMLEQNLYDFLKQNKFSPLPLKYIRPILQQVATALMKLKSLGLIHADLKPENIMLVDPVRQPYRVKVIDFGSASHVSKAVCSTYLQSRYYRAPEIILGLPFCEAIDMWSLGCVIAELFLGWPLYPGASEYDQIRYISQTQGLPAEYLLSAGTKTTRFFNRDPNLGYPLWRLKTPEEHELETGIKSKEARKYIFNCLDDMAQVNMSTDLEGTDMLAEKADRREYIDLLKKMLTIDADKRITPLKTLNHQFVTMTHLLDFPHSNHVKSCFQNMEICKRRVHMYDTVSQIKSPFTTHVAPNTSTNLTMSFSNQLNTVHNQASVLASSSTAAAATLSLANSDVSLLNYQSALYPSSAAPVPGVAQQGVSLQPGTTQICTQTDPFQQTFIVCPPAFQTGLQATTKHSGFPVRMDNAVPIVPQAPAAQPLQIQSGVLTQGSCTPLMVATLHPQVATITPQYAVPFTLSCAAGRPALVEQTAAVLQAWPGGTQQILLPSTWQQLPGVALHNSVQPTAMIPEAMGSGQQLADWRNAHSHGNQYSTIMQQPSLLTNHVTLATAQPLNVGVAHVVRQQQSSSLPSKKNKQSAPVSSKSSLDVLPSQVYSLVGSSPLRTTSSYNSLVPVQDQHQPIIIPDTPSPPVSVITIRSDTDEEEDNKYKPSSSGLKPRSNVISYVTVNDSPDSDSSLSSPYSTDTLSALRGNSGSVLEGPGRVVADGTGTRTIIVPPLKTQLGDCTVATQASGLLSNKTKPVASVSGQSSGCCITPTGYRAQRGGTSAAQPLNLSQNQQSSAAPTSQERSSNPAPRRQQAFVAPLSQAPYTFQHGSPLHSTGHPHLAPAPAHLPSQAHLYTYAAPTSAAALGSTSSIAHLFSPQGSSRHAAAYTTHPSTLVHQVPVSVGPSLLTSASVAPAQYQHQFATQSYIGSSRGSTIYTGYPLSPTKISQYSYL
Sequence of Activin receptor type-1 (Homo sapiens) (Q04771 whole entry): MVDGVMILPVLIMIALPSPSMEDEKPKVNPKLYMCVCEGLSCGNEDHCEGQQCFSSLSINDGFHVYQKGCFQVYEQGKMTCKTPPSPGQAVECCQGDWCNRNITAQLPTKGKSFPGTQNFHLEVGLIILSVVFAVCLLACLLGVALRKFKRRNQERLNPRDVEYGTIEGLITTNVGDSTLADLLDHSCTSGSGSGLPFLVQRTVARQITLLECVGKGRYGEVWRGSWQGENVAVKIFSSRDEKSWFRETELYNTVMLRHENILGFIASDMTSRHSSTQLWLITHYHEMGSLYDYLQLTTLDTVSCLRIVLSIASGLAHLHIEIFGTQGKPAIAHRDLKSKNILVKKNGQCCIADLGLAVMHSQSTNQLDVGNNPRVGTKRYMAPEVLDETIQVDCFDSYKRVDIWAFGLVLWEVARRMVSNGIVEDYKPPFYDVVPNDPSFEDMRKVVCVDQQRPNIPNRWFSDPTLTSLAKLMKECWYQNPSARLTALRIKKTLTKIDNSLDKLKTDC

One may read the inhibition as the change of the read-out against control, counted positive when it falls. As to `O=C1NC(=S)S/C1=C\c1ccc2ncccc2c1`, the inhibition in assay [1] stood at 37%; in assay [2], 17%.
As to `O=C1NC(=S)S/C1=C\c1ccc2ncsc2c1`, in assay [3], the inhibition result is “inactive”.
